Assay: Antitumor activity against human KB3 cells after 96 hrs by MTT assay
Format: functional, cell-based
Conditions: KB3, 96 h
How it was run: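 Human KB-3 carcinoma cells exposed to increasing compound concentrations; viability read by MTT colorimetric assay after 96 h. Values are means of triplicate assays, expressed relative to untreated controls.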

Row | Compound | IC50
1 | C=C(C)[C@H]1CC=C(C)[C@@]2(O)[C@@H]1[C@H](c1ccccc1Br)O[C@@H]2C(=O)OCC1CCCC1 | > 100 µM
2 | C=C(C)[C@H]1CC=C(C)[C@@]2(O)[C@@H]1[C@H](c1cccc(Cl)c1Cl)O[C@@H]2C(=O)OCC | 5 µM
3 | C=C(C)[C@H]1CC=C(C)[C@@]2(O)[C@@H]1[C@H](c1ccccn1)O[C@@H]2C(=O)OC | 100 µM
